# Screening results (PubChem BioAssay)
# Diaphorase inh – diaphorase inhibitors and chemical oxidizers, primary screen, counter-screen for diaphorase-coupled primary assays, biochemical, uHTS, resorufin fluorescence. inhibition, % at 20 µM. diaphorase resazurin-to-resorufin fluorescence, NADH, 16 min; bacterial (C. kluyveri) enzyme, not human. 190,000 compounds, 0.69% hits. AID 1217, 2008;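 active means primary screen inhibition at 20 µM above a set limit, cut at about 50% in these data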;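 further: plate controls were DMSO with full reaction for no effect and wells lacking NADH for full effect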
#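 Detection: fluorescence of resorufin formed from resazurin, Ex 544/Em 590 nm; test system: Clostridium kluyveri diaphorase enzyme; amount: 0.14 U/mL diaphorase, enzyme working solution; times: 16-min room-temperature incubation before reading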
# Tb hexokinase – Trypanosoma brucei hexokinase 1 inhibitors, primary screen, biochemical, G6PDH-coupled NADH absorbance, MLSCN library; hexokinase 1 [Trypanosoma brucei]; recombinant TbHK1, G6PDH-coupled NADH A340; inhibition, % at 10 µM; 220,000 compounds, 0.11% hits; AID 1430, 2008;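 active means inhibition of 50% or more in the single-dose primary screen; inactive means inhibition below 50%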
# Diaphorase act – compounds boosting diaphorase resazurin reduction – biochemical, uHTS, resorufin fluorescence, counter-screen for diaphorase-coupled primary assays, primary screen; 190,000 compounds, 0.005% hits; Diaphorase/resazurin coupled assay, 16 min; hits give high values; 1 = vehicle wells, 0 = NADH-free wells; activation factor at 20 µM;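 active means diaphorase activity raised at least twofold by the compound at 20 µM; inactive means activation factor below 2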
#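 Material: Purified diaphorase enzyme from Clostridium kluyveri | Buffer or medium: 50 mM HEPES pH 7.4 with 4.542 mM MgCl2, 0.005% Tween 20 | Times: 16 min enzyme reaction, ambient temperature | Signal: Red resorufin fluorescence at 544/590 nm excitation/emission | Measure: Increased resorufin signal from activators or reducing compounds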
# G6PDH counter – L. mesenteroides G6PDH inhibitors, counter-screen for G6PDH-coupled screening assays, biochemical, Leuconostoc mesenteroides enzyme. 200,000 compounds, 0.12% hits. Purified L. mesenteroides G6PDH, diaphorase/resazurin coupled fluorescence, 45 min. inhibition, % at 5 µM. glucose-6-phosphate dehydrogenase [Leuconostoc mesenteroides]; in the data active means inhibition above about 50%
# PMI act satM6P – human PMI activators, high substrate, primary screen, biochemical, fluorescence intensity, near-saturating mannose 6-phosphate; coupled PMI enzyme assay, resazurin fluorescence, 20 min; hits give high values; 1 = untreated enzyme, 0 = substrate-free blank; activation factor at 20 µM; 190,000 compounds, 0.34% hits; AID 1216, 2008; Mannose-6-phosphate isomerase (Homo sapiens), P34949;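 active means activation factor of 2 or more at 20 µM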
# Target sequence (P34949 whole entry, looked up): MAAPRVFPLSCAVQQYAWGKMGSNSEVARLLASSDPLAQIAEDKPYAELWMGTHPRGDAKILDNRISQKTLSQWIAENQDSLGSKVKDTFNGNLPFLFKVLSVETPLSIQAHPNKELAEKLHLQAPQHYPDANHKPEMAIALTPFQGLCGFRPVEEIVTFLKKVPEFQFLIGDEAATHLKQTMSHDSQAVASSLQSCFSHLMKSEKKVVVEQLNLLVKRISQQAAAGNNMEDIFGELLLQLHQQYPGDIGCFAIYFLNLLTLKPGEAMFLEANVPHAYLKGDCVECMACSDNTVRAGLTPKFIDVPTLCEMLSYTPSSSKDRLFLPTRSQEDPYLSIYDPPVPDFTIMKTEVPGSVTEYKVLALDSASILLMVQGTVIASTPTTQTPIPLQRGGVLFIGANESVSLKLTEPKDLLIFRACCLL
#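 Test system: Human PMI in coupled enzyme assay | Input: 15 ng/mL PMI | Medium: HEPES-buffered pH 7.4 with magnesium and detergent | Compound: One concentration, 20 µM, in 1% DMSO | Incubation: Enzyme reaction with compound 20 min at room temperature | Detection: Diaphorase-driven resazurin-to-resorufin fluorescence, excitation 544, emission 590 nm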
# PMI act – activators of human PMI, primary screen, biochemical, fluorescence intensity, near-Km mannose 6-phosphate; Mannose-6-phosphate isomerase (Homo sapiens), P34949; AID 1214, 2008; purified human PMI, coupled resazurin fluorescence, 20 min; hits give high values; 1 = vehicle control, 0 substrate-free wells; activation factor at 20 µM; 190,000 compounds, 0.005% hits;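 active means activation factor of 2 or more at 20 µM, relative to plate controls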
# Starred values were filed as active, the others as inactive; · = not tested or not shown. Only some compounds are listed: those with a hit (about 1.1% of all), similar ones and a draw of the others.
SMILES,Diaphorase inh,Tb hexokinase,Diaphorase act,G6PDH counter,PMI act satM6P,PMI act
CCOC(=O)NC1=NCC(C)S1 (configuration not stated),·,-4.2,·,·,·,·
C/C(=N\Nc1ccc(F)cc1F)c1ccc(N2CCOCC2)cc1,15.9,-23.3,0.8,2.7,2.4*,1.6
COc1c(Cl)cc(C(=O)NN)cc1Cl,-15.2,-4.4,1.2,-0.5,1.1,1.1
CCOC(=O)c1cc(NC(=O)c2ccc(OC)cc2)c(=O)oc1-c1ccccc1,25.2,-1.7,0.7,4.6,1,1
O=C(Nc1ccc(NC(=O)c2ccccc2O)cc1)Nc1ccc(F)cc1F,·,-12.2,·,·,·,·
O=[N+]([O-])c1cc(F)c2cccnc2c1O,·,-14.6,·,·,·,·
CC(=O)N1CCC(=NNc2ccnc3cc(Cl)ccc23)CC1,-3.0,-15.6,1,-0.7,2.3*,1.7
O=C(Nc1ccc2nsnc2c1)N1CCCCC1,31.9,-19.8,0.7,11.2,0.8,0.7
Cc1csc2c(=O)n(CCO)c(=O)[nH]c12,·,-9.5,·,·,·,·
O=C(NNc1ccccc1)C(CCO)C(=O)NNc1ccccc1,4.8,-1.7,1,-0.3,2.4*,1.8
COC(=O)CC1c2cc(OC)c(OC)cc2CC(=O)c2cc(OC)c(OC)cc21 (configuration not stated),15.0,-5.9,0.8,19.4,2*,1.5
Cc1cccc(N2CCc3c2nc2ccc(Br)cc2c3N)c1,77.8*,5.2,0.2,7.0,0.4,0.3
Cc1csc(NS(=O)(=O)c2cccc([N+](=O)[O-])c2)n1,67.3*,5.8,0.3,10.5,0.9,0.9
CC(=O)OCCCNc1cc(Sc2ccc(C)cc2)c2nonc2c1[N+](=O)[O-],34.5,-5.9,0.7,-23.7,0.5,0.8
Cc1ccc(NC2Sc3ccccc3NC2=O)cc1 (configuration not stated),6.6,4.1,0.9,2.1,2.1*,1.6
Cc1ccc(-c2cc3c(nn2)-c2ccccc2C3=O)cc1,·,-11.6,·,·,·,·
CC(C)(C)c1cc(CN(CCO)CCO)cc(C(C)(C)C)c1O,69.8*,7.8,0.3,-9.2,0.6,0.5
S=C1NC2(CCCCCC2)N=C1c1ccccc1,11.2,-8.4,0.9,7.5,1,1
O=C(O)c1cc(Br)ccc1NN=C1CCCCC1,1.8,-5.9,1,15.3,2.9*,1.8
COc1ccc(OC)c(/C(C)=N/Nc2ccc(C(=O)O)cc2)c1,12.0,-24.2,0.9,8.8,1.7,1.5
CN(C)c1cccc2c(/C=N/O)ccc(N(C)C)c12,22.4,4.3,0.8,5.2,0.5,0.8
O=C(c1cc2nc(-c3ccc(Cl)cc3)cc(C(F)(F)F)n2n1)N1CCOCC1,25.1,-9.7,0.7,9.7,0.9,0.9
COC(=O)CC1NCCc2cc(OC)c(OC)cc21 (configuration not stated),2.1,0.7,1,-5.3,1.1,1.1
Cc1ccc(CNC(=O)c2cc3c(=O)n4ccccc4nc3n(Cc3ccco3)c2=N)cc1,90.3*,·,0.1,6.3,1.2,1.2
Cc1ccc(-c2c(C)sc3ncn(CC(=O)N4CCOCC4)c(=O)c23)cc1C,·,-14.5,·,·,·,·
SMILES,Diaphorase inh,Tb hexokinase,Diaphorase act,G6PDH counter,PMI act satM6P,PMI act
COc1ccc(N=Nc2ccc(O)c3ncccc23)cc1,·,-44.6,·,·,·,·
COc1cc(CN2CCN(Cc3ccc(C)cc3)C(CCO)C2)cc(OC)c1O (configuration not stated),38.0,-6.2,0.6,58.4*,0.4,0.7
COc1ccc(C(=O)c2c(C(F)(F)F)oc3c2C(=O)c2ccccc2C3=O)cc1OC,18.2,-16.9,0.8,59.4*,1.6,1.3
CC(C)CC(C(=O)Nc1oc(-c2ccco2)c(-c2ccco2)c1C#N)N1C(=O)c2ccccc2C1=O (configuration not stated),56.1*,-11.7,0.4,22.2,·,·
O=C(COc1c(Br)cc(Br)c2cccnc12)N1CCCCC1,33.9,0.9,0.7,4.3,0.7,0.8
Cc1cc(=S)[nH]c2ccccc12,0.8,-10.3,1,2.3,2.1*,1.2
O=C(CCc1ccc(S(=O)(=O)N2CCOCC2)cc1)N/N=C/c1ccc(O)c(O)c1O,70.9*,28.0,0.3,10.0,0.3,0.4
O=C(Cc1ccc(Cl)c(Cl)c1)Nc1cccc(S(=O)(=O)N2CCOCC2)c1,13.2,-3.9,0.9,6.7,1,1
CC(=O)Nc1ccc(NC(=O)CSc2ccc(-c3ccco3)nn2)cc1,59.4*,1.0,0.4,0.8,0.7,0.8
Cc1ccc(NC(=O)CN2C(=O)S/C(=C\c3ccc(-c4cccc(C(=O)O)c4C)o3)C2=O)cc1C,110.4*,33.6,-0.1,2.5,1.2,1.3
CN(C)CCCNC(=S)NCCNc1nc2cc3c(cc2cc1C#N)OCO3,1.9,4.2,1,1.8,1,1
Cc1cc(/C=C2/C(=N)N3C(=NC2=O)SN=C3S(C)(=O)=O)c(C)n1-c1ccccc1F,12.6,-0.7,0.9,6.4,1.7,1.6
COc1cc(/C=N/Nc2ccc(C(=O)O)cc2)cc(OC)c1OC,·,-57.8,·,·,·,·
CC(=O)Nc1ccccc1NS(=O)(=O)c1cccc([N+](=O)[O-])c1,18.8,-5.7,0.8,12.2,0.9,0.9
COc1ccc(CNc2cc(NCCCO)c([N+](=O)[O-])c3nonc23)cc1,60.7*,-18.5,0.4,29.5,0.4,0.5
Nc1cccnc1Sc1ccc([N+](=O)[O-])cn1,50.3*,-28.3,0.5,-0.4,0.9,0.9
O=c1c(Cc2ccccc2)c(O)c2cccc3c4c(n1c23)CCCC4,·,-7.3,·,·,·,·
CCOCCCNC(=S)NCCCNc1nc2cc3c(cc2cc1C#N)OCO3,3.9,-6.4,1,-42.0,2.2*,1.6
S=C1NC2(CCCCC2)Nc2ccccc21,11.4,-7.1,0.9,4.0,2.5*,1.7
